Our source for the Activity values is ChEMBL document CHEMBL4373713, “Effect of 1-Deoxynojirimycin Isolated from Mulberry Leaves on Glucose Metabolism and Gut Microbiota in a Streptozotocin-Induced Diabetic Mouse Model” (J Nat Prod, 2019).

Active and inactive are the calls of the source. The rule behind the calls is not given here.

What all share (format): functional, organism-based
Test [1] concerns Mus musculus. Nature of the test: Antidiabetic activity in po dosed STZ-induced Kunming mouse model of diabetes assessed as reduction in fasting serum insulin level administered QD administered via gavage for 4 weeks. A digest of the protocol: (§1)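 Fasting serum insulin was measured by commercial kit on plasma from orbital-sinus blood taken after an overnight fast at day 28. HOMA-IR was derived to assess insulin sensitivity. Diabetic mice were gavaged daily at 31.25–125 mg/kg. Mean ± SD, Duncan's test.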

In test [2] the test system is Mus musculus. Kind of test: Antidiabetic activity in STZ-induced Kunming mouse model of diabetes assessed as increase in Bifidobacterium level in feces at 31.25 to 125 mg/kg, po administered QD administered via gavage for 4 weeks by 16S rDNA based Illumina sequencing method.
Test [3] concerns Mus musculus. Nature of the test: Antidiabetic activity in STZ-induced Kunming mouse model of diabetes assessed as increase in Lachnospiraceae level in feces at 31.25 to 125 mg/kg, po administered QD administered via gavage for 4 weeks by 16S rDNA based DNA sequencing analysis.
The subject of test [4] is Mus musculus. Nature of the test: Antidiabetic activity in STZ-induced Kunming mouse model of diabetes assessed as down regulation of PCB expression level in liver at 62.5 to 125 m/kg, po administered QD administered via gavage for 4 weeks by Western blot analysis. A digest of the protocol: (§2)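 Livers from diabetic mice after 28 days of daily gavage (31.25–125 mg/kg) were homogenized and spun at 14 000g, 4 °C. Proteins were run on 10% SDS-PAGE and transferred to PVDF, then blocked in 5% milk for 1 h. Primary antibodies (GK, PK, PFK, PCB, PEPCK, FBPase, G-6-Pase, p-IR Tyr999, p-IRS-1 Ser307) were applied for 1 h at 25 °C, followed by HRP anti-rabbit IgG and ECL detection. Mean ± SD, Duncan's test.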

Test [5] concerns Mus musculus. Nature of the test: Antidiabetic activity in STZ-induced Kunming mouse model of diabetes assessed as decrease in LDL-C level at 62.5 to 125 m/kg, po administered QD administered via gavage for 4 weeks. A digest of the protocol:
(§3)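 STZ/high-fat-diet diabetic Kunming mice (n=10/group) were gavaged daily for 28 days at 31.25–125 mg/kg. After an overnight fast, orbital-sinus blood was taken and plasma was spun at 1000g, 4 °C. TC, TG and HDL-C were measured by kit. LDL-C was calculated by Friedewald: TC − (HDL-C + TG/2.2), with TG below 4.5 mmol/L. Data are mean ± SD, Duncan's test.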

Test [6] deals with Mus musculus. Kind of test: Antidiabetic activity in STZ-induced Kunming mouse model of diabetes assessed as reduction in TG level at 31.25 to 125 m/kg, po administered QD administered via gavage for 4 weeks. A digest of the protocol:
as §3

The test system of test [7] is Mus musculus. Kind of test: Antidiabetic activity in po dosed STZ-induced Kunming mouse model of diabetes assessed as reduction in HOMA-IR index level administered QD administered via gavage for 4 weeks. A digest of the protocol: as §1
Test [8] concerns Mus musculus. Nature of the test: Antidiabetic activity in STZ-induced Kunming mouse model of diabetes assessed as increase in Alistipes level in feces at 31.25 to 125 mg/kg, po administered QD administered via gavage for 4 weeks by 16S rDNA based DNA sequencing analysis.
The test system of test [9] is Mus musculus. Nature of the test: Antidiabetic activity in STZ-induced Kunming mouse model of diabetes assessed as increase in hepatic glycogen level at 31.25 to 125 m/kg, po administered QD administered via gavage for 4 weeks. A digest of the protocol:
(§4)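 Diabetic mice (high-fat diet plus STZ 35 mg/kg i.p.) were dosed by gavage once daily for 28 days at 31.25–125 mg/kg. After an overnight fast at endpoint, liver and plasma were collected. ALT, hepatic glycogen and pyruvic acid were measured with commercial kits.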

In test [10] the test system is Mus musculus. Kind of test: Antidiabetic activity in STZ-induced Kunming mouse model of diabetes assessed as decrease in Rumino-coccaceae UCG-014 level in feces at 31.25 to 125 mg/kg, po administered QD administered via gavage for 4 weeks by 16S rDNA based Illumina sequencing method.
Test [11] concerns Mus musculus. Nature of the test: Antidiabetic activity in po dosed STZ-induced Kunming mouse model of diabetes assessed as decrease in IRS-1 (Ser 307 residues) expression in liver administered QD administered via gavage for 4 weeks by Western blot analysis. A digest of the protocol: as §2
Test [12] concerns Mus musculus. Kind of test: Antidiabetic activity in po dosed STZ-induced Kunming mouse model of diabetes assessed as increase in IR phosphorylation at (Tyr 999 residues) expression in liver administered QD administered via gavage for 4 weeks by Western blot analysis. The essentials: as §2
Test [13] has as its system Mus musculus. Kind of test: Antidiabetic activity in STZ-induced Kunming mouse model of diabetes assessed as increase in HDL-C level at 31.25 to 125 m/kg, po administered QD administered via gavage for 4 weeks. A digest of the protocol:
as §3

Test [14] has as its system Mus musculus. Kind of test: Antidiabetic activity in STZ-induced Kunming mouse model of diabetes assessed as decrease in pyruvic acid level at 31.25 to 125 m/kg, po administered QD administered via gavage for 4 weeks. The essentials:
as §4

In test [15] the test system is Mus musculus. Kind of test: Antidiabetic activity in STZ-induced Kunming mouse model of diabetes assessed as increase in Lactococcus level in feces at 31.25 to 125 mg/kg, po administered QD administered via gavage for 4 weeks by 16S rDNA based DNA sequencing analysis.
In test [16] the test system is Mus musculus. Kind of test: Antidiabetic activity in po dosed STZ-induced Kunming mouse model of diabetes assessed as reduction in ALT activity administered QD administered via gavage for 4 weeks. A digest of the protocol:
as §4

Test [17] deals with Mus musculus. Nature of the test: Antidiabetic activity in po dosed STZ-induced Kunming mouse model of diabetes assessed as reduction in fasting serum glucose level administered QD administered via gavage for 4 weeks and measured 2 weeks during compound dosing. The essentials:
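Fasting serum glucose was taken from the tail tip on days 0, 7, 14, 21 and 28 in STZ (35 mg/kg i.p.)/high-fat-diet Kunming mice. Mice were gavaged once daily at 31.25, 62.5 or 125 mg/kg in 0.5 mL, n=10 per group.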

The test system of test [18] is Mus musculus. Nature of the test: Antidiabetic activity in STZ-induced Kunming mouse model of diabetes assessed as decrease in TC level at 125 m/kg, po administered QD administered via gavage for 4 weeks. The essentials:
as §3

The test system of test [19] is Mus musculus. Nature of the test: Antidiabetic activity in STZ-induced Kunming mouse model of diabetes assessed as increase in LPL mRNA level at 31.25 to 125 m/kg, po administered QD administered via gavage for 4 weeks by RT-PCR analysis. The essentials: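 Liver RNA was Trizol-extracted and reverse-transcribed. qPCR ran 95 °C 10 min, then 45 cycles of 95 °C 15 s, 55 °C 20 s and 72 °C 30 s. LPL was normalized to β-actin and quantified by 2−ΔΔCt. Samples came from STZ/high-fat-diet diabetic mice gavaged daily for 28 days at 31.25–125 mg/kg.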

In test [20] the test system is Mus musculus. Kind of test: Antidiabetic activity in STZ-induced Kunming mouse model of diabetes assessed as decrease in Prevo-tellaceae Ga6A1 level in feces at 31.25 to 125 mg/kg, po administered QD administered via gavage for 4 weeks by 16S rDNA based DNA sequencing analysis.

With `OC[C@H]1NC[C@H](O)[C@@H](O)[C@@H]1O`, the Activity entry with Mus musculus [1], with Mus musculus [7], with Mus musculus [11], with Mus musculus [12], with Mus musculus [16] and with Mus musculus [17] was “Dose-dependent effect” throughout. Besides, the result in the test with Mus musculus [2], in the test on Mus musculus [3], with Mus musculus [4], with Mus musculus [5], in the test with Mus musculus [6] and with Mus musculus [8] was Active. Moreover, the outcome with Mus musculus [9], in the test with Mus musculus [10], in the test with Mus musculus [13], in the test on Mus musculus [14], with Mus musculus [18] and in the test on Mus musculus [19] was Active. For the same compound, in the test on Mus musculus [20], the outcome was Active. In the test on Mus musculus [15], the outcome was inactive.
